Source: ChEMBL document CHEMBL1131071, “Design and synthesis of brefeldin A sulfide derivatives as prodrug candidates with enhanced aqueous solubilities” (1998)

Assays:
Type in all cases: functional
Conditions in all cases: Homo sapiens
UACC-62 = assay: Cytotoxicity against melanoma UACC-62 cancer cell cultures.
Summary of the method: (§1)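 Human cancer cell lines from a panel of about 55, incubated with compound for 72 h (3-day incubation). Values are single determinations or, where given with population standard deviation, two determinations.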

SN12C = assay: Cytotoxicity against renal SN12C cancer cell cultures.; summary of the method: as §1
DU-145 = assay: Cytotoxicity against prostate DU-145 cancer cell cultures.; summary of the method: as §1
HOP-62 = assay: Cytotoxicity against lung HOP-62 cancer cell cultures.; summary of the method: as §1
OVCAR-3 = assay: Cytotoxicity against ovarian OVCAR-3 cancer cell cultures.; summary of the method: as §1
MDA-MB-435 = assay: Cytotoxicity against breast MDA-MB-435 cancer cell cultures.; summary of the method: as §1
SF-539 = assay: Cytotoxicity against CNS SF-539 cancer cell cultures.; summary of the method: as §1
HCT-116 = assay: Cytotoxicity against colon HCT116 cancer cell cultures.; summary of the method: as §1

Structure (SMILES) | GI50 (UACC-62) | GI50 (SN12C) | GI50 (DU-145) | GI50 (HOP-62) | GI50 (OVCAR-3) | GI50 (MDA-MB-435) | GI50 (SF-539) | GI50 (HCT-116)
C[C@H]1CCC/C=C/[C@@H]2C[C@H](O)C[C@H]2[C@H](O)[C@H]([S+]([O-])CCO)CC(=O)O1 (stereo not given in full) | 0.064 µM | 0.65 µM | 0.26 µM | 0.29 µM | 0.19 µM | 0.09 µM | 0.058 µM | 0.21 µM
C[C@H]1CCC/C=C/[C@@H]2C[C@H](O)C[C@H]2[C@H](O)[C@H](SCCN(C)C)CC(=O)O1 | 0.43 µM | 1.4 µM | 2.4 µM | 0.54 µM | 0.54 µM | 0.5 µM | 0.39 µM | 0.75 µM
C[C@H]1CCC/C=C/[C@@H]2C[C@H](O)C[C@H]2[C@H](O)[C@H]([S+]([O-])c2ccc(O)cc2)CC(=O)O1 (stereo not given in full) | 0.03 µM | 0.05 µM | 0.118 µM | 0.088 µM | 0.025 µM | 0.042 µM | 0.017 µM | 0.026 µM
C[C@H]1CCC/C=C/[C@@H]2C[C@H](O)C[C@H]2[C@H](O)[C@H](Sc2ccc(O)cc2)CC(=O)O1 | 4.8 µM | 4.4 µM | 6.3 µM | 3.2 µM | 2.4 µM | 3.3 µM | 5.1 µM | 2.5 µM
C[C@H]1CCC/C=C/[C@@H]2C[C@H](O)C[C@H]2[C@H](O)[C@H](SCCN)CC(=O)O1 | 2.7 µM |  |  | 3.9 µM | 2.2 µM | 3.3 µM | 4.9 µM | 3.5 µM
C[C@H]1CCC/C=C/[C@@H]2C[C@H](OC(=O)CCCC(=O)O)C[C@H]2[C@H](O)/C=C/C(=O)O1 |  | 32 µM | 30 µM | 33 µM | 20 µM | 11 µM | 22 µM | 21 µM
C[C@H]1CCC/C=C/[C@@H]2C[C@H](OC(=O)CCC(=O)O)C[C@H]2[C@H](O)/C=C/C(=O)O1 | 1.9 µM |  | 6.8 µM | 3.4 µM | 3.3 µM |  |  | 17 µM
C[C@H]1CCC/C=C/[C@@H]2C[C@H](OC(=O)CCCC(=O)O)C[C@H]2[C@H](OC(=O)CCCC(=O)O)/C=C/C(=O)O1 | > 100 µM | > 100 µM | > 100 µM | > 100 µM | > 100 µM | > 100 µM | > 100 µM | > 100 µM
C[C@H]1CCC/C=C/[C@@H]2C[C@H](OC(=O)CCC(=O)O)C[C@H]2[C@H](OC(=O)CCC(=O)O)/C=C/C(=O)O1 | > 100 µM | > 100 µM | > 100 µM | > 100 µM | > 100 µM | > 100 µM | > 100 µM | > 100 µM
C[C@H]1CCC/C=C/[C@@H]2C[C@H](O)C[C@H]2[C@H](O)[C@H](SCCO)CC(=O)O1 | 40 µM | 33 µM | 30 µM | 34 µM | 27 µM | 34 µM | 23 µM | 19 µM
COC(=O)CS[C@@H]1CC(=O)O[C@@H](C)CCC/C=C/[C@@H]2C[C@H](O)C[C@H]2[C@@H]1O | 6.8 µM | 32 µM | 30 µM | 28 µM | 27 µM | 30 µM | 24 µM | 19 µM
C[C@H]1CCC/C=C/[C@@H]2C[C@H](O)C[C@H]2[C@H](O)[C@H]([S+]([O-])CCN(C)C)CC(=O)O1 (stereo not given in full) | 0.071 µM | 0.15 µM | 0.48 µM | 0.35 µM | 0.14 µM | 0.41 µM | 0.3 µM | 0.28 µM
COC(=O)CS(=O)(=O)[C@@H]1CC(=O)O[C@@H](C)CCC/C=C/[C@@H]2C[C@H](O)C[C@H]2[C@@H]1O | 5 µM | 3.3 µM | 6 µM | 5.1 µM | 3.2 µM | 5.5 µM |  | 3.7 µM
C[C@H]1CCC/C=C/[C@@H]2C[C@H](O)C[C@H]2[C@H](O)[C@H](SCC(=O)O)CC(=O)O1 | 33 µM | 39 µM | 38 µM | 30 µM | 30 µM | 42 µM | 34 µM | 23 µM
COc1ccc(S[C@@H]2CC(=O)O[C@@H](C)CCC/C=C/[C@@H]3C[C@H](O)C[C@H]3[C@@H]2O)cc1 | 29 µM | 30 µM | 36 µM | 24 µM | 22 µM | 19 µM | 26 µM | 33 µM
C[C@H]1CCC/C=C/[C@@H]2C[C@H](O)C[C@H]2[C@H](O)[C@H](SCC(O)CO)CC(=O)O1 (stereo not given in full) | 16 µM | 34 µM | 18 µM | 33 µM | 22 µM | 36 µM | 32 µM | 36 µM
C[C@H]1CCC/C=C/[C@@H]2C[C@H](O)C[C@H]2[C@H](O)C(O)C(O)C(=O)O1 (stereo not given in full) | 1.6 µM | 2.7 µM | 6.7 µM | 5 µM | 2.4 µM | 3.8 µM | 0.68 µM | 3.4 µM
C[C@H]1CCC/C=C/[C@@H]2C[C@H](O)C[C@H]2[C@H](O)[C@H]([S+]([O-])CC(N)C(=O)O)CC(=O)O1 (stereo not given in full) | 0.038 µM | 0.16 µM | 0.43 µM | 0.7 µM | 0.05 µM | 0.05 µM | 0.039 µM | 0.089 µM
C[C@H]1CCC/C=C/[C@@H]2C[C@H](O)C[C@H]2[C@H](O)[C@H]([S+]([O-])CCN)CC(=O)O1 (stereo not given in full) | 0.021 µM | 0.12 µM | 0.17 µM | 0.15 µM | 0.082 µM | 0.055 µM | 0.02 µM | 0.086 µM
